Screening results from PubChem.
A selection: hits, their analogues and other compounds. The true share with any hit is near 1.1%.
Diaphorase act: diaphorase activation or chemical reduction counter-screen; activation factor at 20 µM; Diaphorase/resazurin coupled assay, resorufin fluorescence, 16 min; active compounds read high; 1 = vehicle wells, 0 = NADH-free wells; 0.005% of 190,000 active;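 active means diaphorase activity raised at least twofold by the compound at 20 µM; inactive means activation factor below 2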
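Material: purified diaphorase enzyme from Clostridium kluyveri / Medium: HEPES pH 7.4 buffer with MgCl2 and Tween 20 / Schedule: enzyme reaction of 16 min at room temperature / Measured by: resorufin fluorescence, excitation 544 nm, emission 590 nm / Evaluation: rise in resorufin formation, marking diaphorase activation or chemical reduction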
PMI act satM6P: PMI (human) activation, high substrate; activation factor at 20 µM; coupled PMI enzyme assay, resazurin fluorescence, 20 min; active compounds read high; 1 = untreated enzyme, 0 = substrate-free blank; 0.34% of 190,000 active; AID 1216; P34949;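 active means activation factor of 2 or more at 20 µM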
Target sequence (P34949 whole entry, looked up): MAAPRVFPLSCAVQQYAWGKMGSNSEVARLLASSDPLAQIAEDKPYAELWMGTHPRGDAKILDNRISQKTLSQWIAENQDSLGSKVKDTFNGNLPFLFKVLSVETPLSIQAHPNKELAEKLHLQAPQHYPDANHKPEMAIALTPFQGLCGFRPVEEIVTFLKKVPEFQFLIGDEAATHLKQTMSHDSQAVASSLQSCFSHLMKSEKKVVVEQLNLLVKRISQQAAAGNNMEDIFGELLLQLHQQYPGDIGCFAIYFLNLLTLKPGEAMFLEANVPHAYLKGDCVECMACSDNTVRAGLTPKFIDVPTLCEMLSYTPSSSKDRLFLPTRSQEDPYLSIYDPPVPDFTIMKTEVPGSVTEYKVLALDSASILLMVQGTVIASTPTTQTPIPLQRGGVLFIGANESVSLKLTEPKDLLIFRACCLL
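Test system – human PMI in coupled enzyme assay · Timing – 20 min incubation at room temperature · Detection – Diaphorase-driven resazurin-to-resorufin fluorescence, excitation 544, emission 590 nm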
G6PDH CS: L. mesenteroides G6PDH inhibition counter-screen; Purified L. mesenteroides G6PDH, diaphorase/resazurin coupled fluorescence, 45 min; inhibition, % at 5 µM; 0.12% of 200,000 active; in the data active means inhibition above about 50%
Diaphorase inh: diaphorase inhibition or chemical oxidation counter-screen; diaphorase resazurin-to-resorufin fluorescence, NADH, 16 min; bacterial (C. kluyveri) enzyme, not human; inhibition, % at 20 µM; 0.69% of 190,000 active;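 active means primary screen inhibition at 20 µM above a set limit, cut at about 50% in these data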
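Benchmarks: positive control wells lacking NADH, neutral wells with DMSO only. System: bacterial diaphorase enzyme (C. kluyveri). Input: 0.14 U/mL diaphorase, enzyme working solution. Detection: resorufin fluorescence, excitation 544 nm, emission 590 nm. Times: 16-min room-temperature incubation before reading.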
PMI act: activators of human phosphomannose isomerase; purified human PMI, coupled resazurin fluorescence, 20 min; active compounds read high; 1 = vehicle control, 0 substrate-free wells; activation factor at 20 µM; AID 1214; P34949; 0.005% of 190,000 active;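 active means activation factor of 2 or more at 20 µM, relative to plate controls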
Each line names hits and unclear results; the compound was inactive in the other large screens.

CCOC(=O)CSc1ccc(-c2nc3ccccc3[nH]2)cn1	none
COc1cc(/C=N/NC(=S)Nc2cccc(Cl)c2C)ccc1OCC(=O)N1CC(C)OC(C)C1 (stereo not given)	Diaphorase inh 54.4
NC(=O)Cn1cc(C(=O)COc2ccccc2)c2ccccc21	none
O=C(c1ccc(Cl)cc1)c1c[nH]c(C(=O)NNc2ccccc2)c1	PMI act satM6P 2.1
C=CCNC(=O)c1cccc(C(F)(F)F)c1	none
Cc1cc(C(=O)COc2cccnc2[N+](=O)[O-])c(C)n1Cc1cccs1	Diaphorase inh 60
CCOC(=O)N1CCC(=NNC(=O)COc2cccc(C)c2)CC1	none
Cc1ccc(NCN2C(=O)C3C4C=CC(C4)C3C2=O)cc1 (stereo not given)	none
Cc1nc2ccc(NC(=O)N(C(C)C)C(C)C)cc2s1	none
C/C(=N\NC(=O)c1ccccc1O)c1c(O)cc(C)oc1=O	none
COCc1cc(C)nc2sc(C(=O)N3CCCC3)c(N)c12	none
CC(SCc1ccccc1)C(=O)N/N=C/c1cc2c(cc1Br)OCO2 (stereo not given)	Diaphorase inh 50.9
CCOC(=O)c1ccc(NC(=O)N2CCN(c3ccccc3OC)CC2)cc1	none
O=C(c1ccccc1)c1c[nH]c(C(=O)C(Cl)(Cl)Cl)c1	none
CCn1c(=O)n(CC)c2cc(N)ccc21	Diaphorase inh 74.8
CC(C)N(CC#CCC(O)(c1ccccc1)C1CCCC1)CCO (stereo not given)	Diaphorase inh 60
CSCc1nc2scc(-c3ccccc3)c2c(=O)[nH]1	none
O=C(CCc1nnc(-c2ccc3c(c2)OCO3)o1)N1CCC(c2ccc(F)cc2)C1 (stereo not given)	none
O=C(Nc1ccccc1)Nc1ccc(F)cc1F	none
O=c1[nH]c2ccccc2nc1C(Cl)c1ccccc1 (stereo not given)	PMI act satM6P 2.1
COc1ccccc1OCC(=O)Nc1sc2c(c1C(=O)NCC1CCCO1)CCC2 (stereo not given)	none
S=C(NCC1CCCO1)N1CCN(c2nc(-c3ccccc3)cs2)CC1 (stereo not given)	none
Cc1ccc(-n2c(SCC3CNC(=O)O3)nnc2-c2ccccc2)cc1C (stereo not given)	none
CCc1ccc2[nH]c(=O)c(C3C(C#N)=C(N)Oc4c3ccc3cccnc43)cc2c1 (stereo not given)	Diaphorase inh 52
CCc1[nH]c(=S)c(C#N)c2c1CCCC2	PMI act satM6P 2.2
CCN(C(=O)c1cc2cc3ccc(C)cc3nc2o1)c1ccc(OC)cc1	Diaphorase inh 60.2
Nc1nc(-c2ccc3c(c2)CCC(=O)N3)cs1	none
C/C(=N/NC(=O)c1cc(O)c(O)c(O)c1)c1ccc([N+](=O)[O-])cc1	Diaphorase inh 75
COc1ccc(N(CCCN2C(=O)c3cccc4cccc(c34)C2=O)C(=O)c2cccs2)cc1	Diaphorase inh 67
Cc1ccc(N(C(=O)Cn2nnc3ccccc32)C(C(=O)NC2CCCCC2)c2cn(C)nc2C)cc1 (stereo not given)	none
Cc1cccc2sc(NNC(=O)c3ccc(S(=O)(=O)N4CCc5ccccc5C4)cc3)nc12	PMI act satM6P 2.1
CCOC(=O)c1ccccc1-c1csc(N)n1	Diaphorase inh 81
COc1cc2c(C#N)c(N3CCCCC3)nc(N)c2c(N)n1	G6PDH CS 51, Diaphorase inh 64
CCOC(=O)c1sc2nc3c(cc2c1N)COC(C)(CC)C3 (stereo not given)	none
Cc1nn(C)cc1CN(C)S(=O)(=O)c1cccc([N+](=O)[O-])c1	none
O=C1C=C(NCc2ccc(Cl)cc2)CC(c2ccco2)C1 (stereo not given)	none
COc1ccc(C(=O)CNc2ccc3ccccc3c2)cc1	Diaphorase inh 63
Cc1ccc(S(=O)(=O)N(CC(=O)Nc2ccccc2C(=O)O)c2ccc(Cl)cc2)cc1	none
COc1ccc(/C=C/C(=O)OCC(=O)Nc2c(C)cccc2C)cc1	none
NC(=O)C1CCN(C2=C(Cl)C(=O)c3ccccc3C2=O)CC1	G6PDH CS 59.8
O=c1ccc2cc(O)c(O)cc2o1	Diaphorase inh 61
COc1ccccc1-c1ccc(/C=C2/C=C(C)OC2=O)o1	PMI act satM6P 2
COc1ccc(-n2c3c(cc(C(=O)NNc4ccccc4C)c2=O)C(=O)CC(C)(C)C3)cc1	PMI act satM6P 2
Cc1nc2c(C(=O)NCCc3ccccc3Cl)c[nH]n2c(=O)c1Cl	Diaphorase inh 65
CCc1ccccc1N/N=C(/C)c1c(O)cc(C)oc1=O	PMI act satM6P 2.7
Cc1ccc(C(NC(=O)N2CCCC2)C(Cl)Cl)cc1F (stereo not given)	PMI act satM6P 2
O=C(NC(=S)N(CCCCO)C1CCCCC1)c1sc2ccccc2c1Cl	Diaphorase inh 72
CCCN1CCc2c(sc(NC(=S)NC(=O)c3ccccc3)c2C#N)C1	PMI act satM6P 2
CCCCNC1=CC(=O)C(=O)c2ccccc21	G6PDH CS 59.5 (no result: Diaphorase act, PMI act satM6P, Diaphorase inh, PMI act)
Cc1nc2c(C(=O)NCc3ccccc3Cl)c[nH]n2c(=O)c1Cl	none
N#CCSc1ccc(-c2nc3ccccc3[nH]2)cn1	Diaphorase inh 57.7
COc1ccc2ccccc2c1C(=O)/C=C\c1ccoc1	Diaphorase inh 52.0
CCOC(=O)C1=C(O)c2ccccc2C(=O)/C1=C\c1ccc(C)cc1	G6PDH CS 51
Clc1ccc(N/N=C/c2cccnc2)cc1	PMI act satM6P 2.4
O=C(CNc1ccc2ccccc2c1)N/N=C/c1ccc(C(=O)O)cc1	Diaphorase inh 59
CC1CCN(c2nc3c(c(=O)[nH]c(=O)n3C)n2CCSc2nc3ccccc3o2)CC1	none
NC1=Nc2cccc3cccc1c23	none
O=C(/C=C/NCC(=O)c1ccccc1)c1ccc(Br)cc1	PMI act satM6P 2.1
Cc1ccc(NNS(=O)(=O)c2ccc(C)cc2)cc1	PMI act satM6P 2
CCOc1ccc2nc(NC(=O)CSc3nc(-c4ccccc4)c(C#N)c(=O)[nH]3)sc2c1	Diaphorase inh 59.4
CCOC(=O)C(=O)Nc1ccccc1C(N)=O	none
COc1ccc(/C(O)=C/c2nc3ccccc3n(-c3ccccc3)c2=O)cc1	none
Cc1onc(C(=O)N2CCC(C(N)=O)CC2)c1-c1ccccc1Cl	none
Cc1c(NC(=O)c2cccnc2C(=O)O)cccc1C(=O)O	none
COc1ccc(C(=O)C2CCCN(C(=O)c3cc(C(C)C)no3)C2)cc1F (stereo not given)	none
Oc1cc2c(cc1O)C1c3ccc(O)c(O)c3OCC1(O)C2 (stereo not given)	Diaphorase inh 78.2
c1ccc(Cc2nnc(N3CCOCC3)c3ccccc23)cc1	G6PDH CS 56.0
O=C(/C=C/NNC(=O)c1ccccc1)c1ccc(Br)cc1	none
